{"data": "Experimental data pooled from the literature", "target": "Ephrin type-B receptor 1 (EPHB1, Homo sapiens, UniProt P54762)", "Residues used in one study (P54762 18-984)": "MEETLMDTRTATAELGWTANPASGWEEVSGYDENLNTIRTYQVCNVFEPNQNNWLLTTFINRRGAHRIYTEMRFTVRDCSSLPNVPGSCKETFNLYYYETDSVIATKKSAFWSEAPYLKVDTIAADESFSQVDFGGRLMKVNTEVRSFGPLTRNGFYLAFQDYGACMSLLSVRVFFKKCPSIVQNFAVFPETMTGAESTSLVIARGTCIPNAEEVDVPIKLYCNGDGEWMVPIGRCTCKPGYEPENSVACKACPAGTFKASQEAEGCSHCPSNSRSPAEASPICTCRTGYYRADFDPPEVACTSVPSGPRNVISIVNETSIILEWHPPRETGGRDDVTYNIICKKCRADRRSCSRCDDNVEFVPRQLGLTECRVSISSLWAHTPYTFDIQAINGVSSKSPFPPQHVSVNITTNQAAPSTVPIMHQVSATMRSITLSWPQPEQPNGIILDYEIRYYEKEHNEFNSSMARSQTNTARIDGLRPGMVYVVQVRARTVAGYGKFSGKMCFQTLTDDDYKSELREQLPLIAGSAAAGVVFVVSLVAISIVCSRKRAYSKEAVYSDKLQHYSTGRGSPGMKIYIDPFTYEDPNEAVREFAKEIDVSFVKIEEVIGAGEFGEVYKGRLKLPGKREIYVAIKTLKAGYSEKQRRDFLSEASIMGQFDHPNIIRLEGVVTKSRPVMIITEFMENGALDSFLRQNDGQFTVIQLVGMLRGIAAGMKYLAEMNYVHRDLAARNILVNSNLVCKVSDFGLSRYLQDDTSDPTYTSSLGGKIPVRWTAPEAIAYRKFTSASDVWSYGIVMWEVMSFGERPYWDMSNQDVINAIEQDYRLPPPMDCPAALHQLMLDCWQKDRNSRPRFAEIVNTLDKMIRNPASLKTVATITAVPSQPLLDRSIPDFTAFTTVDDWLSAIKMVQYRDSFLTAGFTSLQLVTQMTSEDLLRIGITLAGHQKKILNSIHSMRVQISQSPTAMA"}
{"SMILES": "COc1ncccc1-c1cnn2ccc(N3CCN(C(=O)OC(C)C)CC3)nc12", "read-out": "binding", "method": "competition with immobilised ligand", "tested at": "1 µM", "quantity": "remaining binding", "value": "100%"}
{"SMILES": "Cn1cncc1[C@](O)(COc1ccc(C#N)cc1-c1ccc(OC(F)(F)F)cc1)c1ccc(C#N)cc1", "read-out": "cell-free assay", "method": "competition with immobilised ligand", "tested at": "1 µM", "quantity": "remaining binding", "value": "98%"}
{"SMILES": "Cc1nn(C)cc1-c1nc2c(N3CCN(Cc4ccc(Cl)cc4)CC3)c(Cl)cnc2[nH]1", "read-out": "binding", "method": "competition with immobilised ligand", "tested at": "1 µM", "quantity": "remaining binding", "value": "100%"}
{"SMILES": "C#Cc1n[nH]c2c(-c3cn([C@@H](C)c4ccccc4)c(=O)[nH]c3=O)cc(F)cc12", "read-out": "enzyme activity", "mode": "inhibitor", "tested at": "0.1 µM", "quantity": "inhibition", "value": "1.9%"}
{"SMILES": "Cn1cc(-c2cccc(N3CCc4c(sc5c4CC(C)(C)C5)C3=O)c2CO)cc(Nc2ccncn2)c1=O", "read-out": "enzyme activity", "mode": "inhibitor", "tested at": "1 µM", "quantity": "inhibition", "value": "4%"}
{"SMILES": "N#CC1(c2ccccn2)CCN(Cc2cc(C(=O)O)c(=O)n3ccccc23)CC1", "read-out": "cell-free assay", "method": "competition with immobilised ligand", "tested at": "1 µM", "quantity": "remaining binding", "value": "100%"}
{"SMILES": "O=c1[nH]c2ccccc2n1C1CCN(Cc2ccc(-c3[nH]c4cc5ncnc5cc4nc3-c3ccccc3)cc2)CC1", "read-out": "cell-free assay", "tested at": "0.5 µM", "quantity": "remaining signal", "value": "104%"}
{"SMILES": "Cn1cc(-c2cc(F)cc(N3CCn4c(cc5c4CCCC5)C3=O)c2CO)cc(Nc2ccc(N3CCN(C4COC4)CC3)cn2)c1=O", "read-out": "enzyme activity", "mode": "inhibitor", "tested at": "0.1 µM", "quantity": "inhibition", "value": "6%"}
{"SMILES": "COc1cc(Nc2ncc(F)c(Nc3ccc4c(n3)NC(=O)C(C)(C)O4)n2)cc(OC)c1OC", "read-out": "binding", "method": "competition with immobilised ligand", "tested at": "10 µM", "quantity": "inhibition", "value": "96%"}
{"SMILES": "C#Cc1n[nH]c2c(-c3cn(C(C)c4ccccn4)c(=O)[nH]c3=O)cc(F)cc12 (stereo not drawn)", "read-out": "enzyme activity", "mode": "inhibitor", "tested at": "1 µM", "quantity": "inhibition", "value": "4.9%"}
{"SMILES": "CC(C)(C)c1cc(C=C(C#N)C#N)cc(Br)c1O", "read-out": "enzyme activity", "mode": "inhibitor", "tested at": "0.5 µM", "quantity": "remaining activity", "value": "114%"}
{"SMILES": "Nc1ncc(-c2nc(N3CCOCC3)nc(N3CCOCC3)n2)c(C(F)F)n1", "read-out": "cell-free assay", "method": "competition with immobilised ligand", "tested at": "10 µM", "quantity": "remaining binding", "value": "98%"}
